HIV Rev-RRE inh: disrupts HIV-1 Rev binding to RRE RNA | P05866 | Rev peptide-RRE RNA binding, FRET | inhibition, % at 8 µM | 97,000 compounds, 0.79% hits;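 active = inhibition above the screen-wide mean plus 3 SD, cut at about 35% in these data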;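 also: 0% = median DMSO wells and 100% = median Neomycin B control wells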
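Test system: Cy5-tagged RRE RNA duplex with fluorescein-tagged Rev peptide | Read-out: % inhibition of FRET ratio versus controls | Probe or stimulus: Labelled Rev peptide | Incubation: 5 min RNA-compound premix plus 15 min binding step, 25 °C | Technique: FRET fluorescence readout | Benchmarks: DMSO low control, neomycin B high control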
FAK blocker: inhibitors of human focal adhesion kinase | biochemical FAK kinase activity assay | inhibition, %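 (tested at 7 µM)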 | Q05397 | AID 727 | 97,000 compounds, 0.84% hits; in the data active = inhibition above about 19%;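 also: 0% = DMSO and 100% = reference compound high control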
Target sequence (Q05397 whole entry, looked up): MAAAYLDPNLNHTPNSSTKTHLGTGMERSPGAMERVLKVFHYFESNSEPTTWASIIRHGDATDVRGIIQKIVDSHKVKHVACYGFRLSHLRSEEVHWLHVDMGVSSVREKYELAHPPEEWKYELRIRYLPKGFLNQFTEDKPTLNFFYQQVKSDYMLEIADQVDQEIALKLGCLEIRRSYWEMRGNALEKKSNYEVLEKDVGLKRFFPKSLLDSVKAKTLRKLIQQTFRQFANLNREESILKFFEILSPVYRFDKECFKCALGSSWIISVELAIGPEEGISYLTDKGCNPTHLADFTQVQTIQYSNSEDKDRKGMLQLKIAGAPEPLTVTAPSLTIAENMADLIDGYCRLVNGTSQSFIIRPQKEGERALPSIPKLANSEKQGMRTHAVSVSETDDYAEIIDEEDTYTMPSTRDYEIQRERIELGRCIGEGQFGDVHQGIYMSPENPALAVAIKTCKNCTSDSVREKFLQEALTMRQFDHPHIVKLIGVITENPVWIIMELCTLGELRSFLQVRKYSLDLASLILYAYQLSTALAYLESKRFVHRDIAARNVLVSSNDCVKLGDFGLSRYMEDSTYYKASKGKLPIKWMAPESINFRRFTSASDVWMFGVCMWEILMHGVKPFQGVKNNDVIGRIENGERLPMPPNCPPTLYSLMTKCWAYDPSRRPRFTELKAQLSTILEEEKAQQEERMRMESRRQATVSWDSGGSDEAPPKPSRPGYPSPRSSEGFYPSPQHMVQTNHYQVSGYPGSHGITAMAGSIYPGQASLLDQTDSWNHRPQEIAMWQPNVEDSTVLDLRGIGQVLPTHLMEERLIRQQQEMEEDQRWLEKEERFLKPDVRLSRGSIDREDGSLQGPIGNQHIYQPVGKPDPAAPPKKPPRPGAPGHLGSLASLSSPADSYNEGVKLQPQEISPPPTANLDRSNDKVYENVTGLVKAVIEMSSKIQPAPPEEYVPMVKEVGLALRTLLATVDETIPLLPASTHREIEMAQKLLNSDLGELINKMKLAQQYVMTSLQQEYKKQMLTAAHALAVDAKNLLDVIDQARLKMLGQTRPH
PLK1 PBD inh: blocks phosphopeptide binding to human Plk1 polo box domain | Plk1 PBD phosphopeptide binding, fluorescence polarization | 97,000 compounds, 0.13% hits | inhibition, %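 (tested at about 20 µM)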 | P53350; in the data active = inhibition above about 34%, passing the limit was not always enough
Cav32 inh: blocks human Cav3.2 T-type calcium channel | O95180 | 100,000 compounds, 4% hits | Cav3.2-expressing cells, Fluo-4 calcium fluorescence FDSS; hits give low values | B-score at 10 µM;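 active = single-dose well whose peak fluorescence ratio is a statistical outlier from its plate by either plate-standardised score or position-corrected B-score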
Pyk2 oligo antag: Pyk2 (human) oligomerization antagonism; Q293 cells, Pyk2 FERM NanoBiT luminescence; hits give low values; z-score (the deposit names both 25 µM and 10 µM); 99,000 compounds, 0.83% hits; AID 1347419; Q14289;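 active = Z-score of -3 or lower, scaled per plate to the spread of control and sample wells; inactive = z-score above -3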;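 also: negative z-score means lost luminescence so less FERM oligomerization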
PLK1 kinase inh: inhibitors of human PLK1 kinase; 97,000 compounds, 0.53% hits; P53350; AID 619; inhibition, % at 10 µM; recombinant PLK1 kinase, TR-FRET peptide phosphorylation;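 active = inhibition of 50% or more in the single-concentration screen; inactive = inhibition below 50%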;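 also: 0% = DMSO max control and 100% = H-89 dihydrochloride min control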
Numbers without * were called inactive; . = no result shown; [ ] = dose if it differs, or a comment. In the library only some 5.8% were active in any assay of this set; here they are far more common.

SMILES | HIV Rev-RRE inh | FAK blocker | PLK1 PBD inh | Cav32 inh | Pyk2 oligo antag | PLK1 kinase inh
CCCn1c(SCC#N)nc2c(c1=O)C1(CCCC1)Cc1ccccc1-2 | 5 | -2 | -3 | -4.2* | -1.2 | -7
CSc1cccc(NC(=O)CN(C2CCCCC2)S(C)(=O)=O)c1 | 5 | 0 | -9 | -5.1* | -0.63 | -13
O=S(=O)(NCCSc1ccccc1)c1ccc2c(c1)OCCO2 | 4 | 1 | 22 | -5* | -1.8 | 0
O=C(N/N=C/c1ccc2c(c1)OCO2)c1cc(-c2ccc(F)cc2)nc2ccccc12 | . | . | . | . | -0.01 | .
CC(=O)c1ccc(N2C(=O)C3C(C2=O)C(C(=O)c2ccc(Cl)cc2)N2CCCC32)cc1 (stereo unspecified) | 62* | 1 | -11 | -3.3 | . | -9
N#CC1=C(N)C(C#N)(C#N)[C@H](c2ccoc2)[C@H]2CN(Cc3ccccc3)CC=C12 | 100*[fluorescence artefact?] | 2 | -22 | . | -0.06 | -6
Cc1oc(-c2ccccc2)nc1CS(=O)CC(=O)N1CCc2ccccc2C1 (stereo unspecified) | 7 | -6 | 33 | 0.34 | . | 66*
CCCCOC(=O)CSc1n[nH]c(=O)[nH]c1=O | 9 | 0 | 0 | . | 1.2 | -9
Cc1ccc(Cn2cccc(NC(=O)c3ccco3)c2=O)cc1 | 2 | 2 | -2 | -0.65 | 1.7 | -11
Cc1ccc(-n2c(CNc3ccc(F)cc3)nnc2SCC(=O)NCc2ccco2)cc1 | 2 | -6 | -26 | -5.2* | 1 | -7
CCO[C@H]1OC(C(=O)O)=C[C@@H](c2ccccc2)[C@@H]1CCCO | . | . | . | 1.3 | . | .
COc1ccc(CN(C(=O)CSc2nnc(-c3c[nH]c4ccccc34)o2)c2ccc(F)cc2)cc1OC | 0 | 1 | -3 | -0.12 | -4.2* | -10
O=C(NCc1ccc(OC(F)(F)F)cc1)C1CC(c2cccc(F)c2)=NO1 (stereo unspecified) | . | . | . | -3.2* | . | .
COc1ccc(NC(=O)c2cc3cc(OC)ccc3oc2=N)cc1 | . | . | . | -1.3 | -0.31 | .
COc1cccc(C(=O)N2CCN(C(=O)c3cccc(F)c3)CC2)c1 | -2 | 2 | -11 | 0.06 | 0 | 1
CCCC(c1nnnn1Cc1cccs1)N1CCN(c2nc3ccccc3s2)CC1 (stereo unspecified) | 2 | -3 | 22 | 0.46 | -3.5* | -16
CCC(=O)n1nc(NCc2ccccc2OC)nc1NCc1ccccc1OC | 7 | 0 | -10 | -7.9* | -0.92 | -7
O=C(c1cn(-c2ccccc2)nc1-c1cccs1)N1CCN(c2ccccn2)CC1 | 3 | -1 | 12 | -6.2* | -0.73 | -7
COc1ccc(-n2c(Cc3cccn3C)nnc2SCC(=O)Nc2ccc(Cl)cc2)cc1 | 4 | 1 | -14 | -4.5* | . | 0
CCO[C@H]1OC(C(=O)Nc2ccccc2)=C[C@@H](c2cn(C(C)=O)c3ccccc23)[C@@H]1CCCO | . | . | . | 0.46 | . | .
CCn1cc(S(=O)(=O)CC(=O)Nc2ccc(OC)cc2)c2ccccc21 | . | . | . | 9.2e-05 | . | .
COC(=O)C(NC(=O)c1ccc(Cl)cc1)(Nc1nc(C)cs1)C(F)(F)F (stereo unspecified) | 7 | -5 | -23 | -3 | 0.25 | 0
Cc1cccc(-c2c3c(=O)n(C)c(=O)n(C)c3c3nnc4ccccc4n23)c1 | 49* | 3 | 0 | . | 0.39 | 0
Cn1c(COc2ccc(Cl)cc2)nnc1SCc1ncc(-c2ccccc2)o1 | 7 | 7 | 5 | -9.9* | 0.68 | 7
CCn1c(CSc2nc3ccccc3s2)nnc1SCC(=O)c1ccc(Cl)cc1 | 0 | 3 | 3 | -4.2* | -0.2 | -2
SMILES | HIV Rev-RRE inh | FAK blocker | PLK1 PBD inh | Cav32 inh | Pyk2 oligo antag | PLK1 kinase inh
O=C1C=C(c2ccccc2)OC(=O)C1C(=O)c1ccccc1 (stereo unspecified) | 0 | 2 | -18 | -0.092 | -0.27 | -12
Cc1ccc(C2C3CN(C(C)C)CC=C3C(C#N)=C(N)C2(C#N)C#N)cc1 (stereo unspecified) | . | . | . | . | -1 | .
Cc1ccc(OCCn2cc(Br)c(=O)[nH]c2=O)cc1 | 9 | 5 | 10 | -0.016 | -0.15 | -13
O=[N+]([O-])c1ccc(N/N=C/c2c[nH]c3ccccc23)c(S(=O)(=O)Nc2ccc(Cl)cc2)c1 | 65*[fluorescence artefact?] | -2 | -8 | . | -3 | -10
CCOCCCn1c(=NC(=O)c2cccnc2)c(C(=O)OCC)cc2c(=O)n3ccccc3nc21 | 11 | -3 | -17 | 4.2* | -0.1 | 2
COc1ccc(CC(=O)NCCN2CCCC2)cc1 | 1 | -2 | 8 | 1.2 | 0.05 | -5
CC1(C)N=C(SCC(=O)Nc2ccc(Cl)cc2)C(c2ccccc2)=N1 | 19 | 0 | 9 | -5.2* | -0.15 | -5
O=C(O)CSc1nc(C(F)(F)F)cc(=O)n1-c1ccccc1 | 8 | -2 | -6 | -0.18 | -0.74 | -7
CCOC(=O)COn1c(=O)c(=O)n(O)c2ccccc21 | . | . | . | -0.21 | -0.96 | .
COCCn1c(SCC(=O)N(C(C)C)C(C)C)nnc1-c1cc2ccccc2cc1O | -3 | 1 | 1 | -1 | -0.03 | -10
CCOC(=O)C1CCCN(C(=O)C2CCCN(S(C)(=O)=O)C2)C1 (stereo unspecified) | 9 | -2 | -23 | 0.11 | 0.23 | -7
CN(C(=O)COC(=O)c1ccc(Cl)cc1N)C1CCS(=O)(=O)C1 (stereo unspecified) | 5 | 0 | -9 | -0.23 | -0.06 | -9
Cc1cc(C(=O)CN2C(=O)c3ccccc3C2=O)c(C)n1Cc1cccs1 | 7 | 6 | -14 | 1 | 0.08 | -5
Cc1ccccc1N(CC(=O)Nc1ccccc1C(=O)O)S(C)(=O)=O | 10 | 2 | -25 | 0.22 | -0.85 | -6
CCOC(=O)Nc1nc(-c2ccccc2)c(C(=O)c2ccc(Cl)cc2)s1 | 14 | 1 | 15 | -4 | -3.4* | -20
CCCCc1nc2ccccc2c(=O)n1NC(=O)c1c(O)c2c(n(CC(C)C)c1=O)CCCC2 | . | . | . | -9.9* | -0.58 | .
Cc1nn(Cc2ccccc2Cl)c(C)c1NC(=O)NC12CC3CC(CC(C3)C1)C2 | -3 | -3 | -16 | -7.6* | -2.9 | -11
CCc1ccc(NC(=O)Cc2cn(C)c3ccccc23)cc1 | 3 | -1 | -6 | -4.8* | -2 | 1
COc1ccccc1OCCCn1cc(C#N)c2ccccc21 | 17 | 6 | -2 | -4.5* | -1.1 | -10
COc1ccc(NC(=O)CSc2nc(C)c3c(c2C#N)CCCC3)cc1 | 1 | -3 | -17 | -0.72 | -2.3 | -11
CCOC(=O)c1c(NC(=O)CSc2nnc(C)s2)sc2c1CCN(C)C2 | 40* | 19 | 0 | -0.25 | -0.45 | 2
Cc1[nH]nc2c1C(c1ccoc1)C(C#N)=C(N)O2 (stereo unspecified) | 8 | 2 | 9 | . | 0.77 | 55*
CSc1cccc(NC(=O)CN(c2cc(C)ccc2C)S(C)(=O)=O)c1 | 10 | 3 | 23 | -5.8* | -1.1 | -2

Compound activity: PubChem BioAssay, several laboratories
